The text below walks through data of ChEMBL document CHEMBL4145575, “ent-Kaurane Diterpenoids with Neuroprotective Properties from Corn Silk ( Zea mays)” (2018).

Test [1] concerns SH-SY5Y. Put plainly: Neuroprotective activity against H2O2-induced cell death in human SH-SY5Y cells assessed as increase in cell viability up to 100 uM. The format is functional, cell-based. The gist of the method: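 SH-SY5Y cells were injured with H2O2, with test compounds up to 100 μM. Viability was read by MTT assay and compared with the H2O2 model group. Trolox served as positive control. Data were reported as means ± SEM.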

Test [2] deals with SH-SY5Y. Put plainly: Neuroprotective activity against H2O2-induced cell death in human SH-SY5Y cells assessed as increase in cell viability at 100 uM relative to control. The format is functional. The gist of the method: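 SH-SY5Y cells exposed to H2O2, with or without test compound; viability read by MTT assay and compared with the H2O2-only model group. Trolox served as positive control. Cell viability given as means ± SEM.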

The test system of test [3] is SH-SY5Y. Put plainly: Neuroprotective activity against H2O2-induced apoptosis in human SH-SY5Y cells assessed as late apoptotic cells at 25 uM pretreated for 1 hr followed by H2O2-stimulation after 4 hrs by Annexin-V-FITC/propidium iodide staining based flow cytometry (reference value: 15%). The format is functional. For orientation: In flow cytometry, cells or beads pass a laser one at a time.

Test [4] concerns SH-SY5Y. Kind of test: Neuroprotective activity against H2O2-induced apoptosis in human SH-SY5Y cells assessed as early apoptotic cells at 50 uM pretreated for 1 hr followed by H2O2-stimulation after 4 hrs by Annexin-V-FITC/propidium iodide staining based flow cytometry (reference value: 6.4%). The format is functional.
For test [5], the system named is SH-SY5Y. Put plainly: Neuroprotective activity against H2O2-induced apoptosis in human SH-SY5Y cells assessed as reduction in nuclear fragmentation at 25 to 100 uM after 4 hrs by Hoechst 33258 staining based fluorescence microscopic analysis. The format is functional, cell-based. In a few lines:
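SH-SY5Y cells were incubated with H2O2 (200 μM) for 4 h, with or without compound at 25, 50 or 100 μM. Nuclei were stained with the DNA dye Hoechst 33258. Chromatin condensation and fragmented nuclei were scored by fluorescence microscopy against untreated control and H2O2-only cells.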

Test [6] relates to SH-SY5Y. Kind of test: Neuroprotective activity against H2O2-induced apoptosis in human SH-SY5Y cells assessed as necrotic cells at 100 uM pretreated for 1 hr followed by H2O2-stimulation after 4 hrs by Annexin-V-FITC/propidium iodide staining based flow cytometry (reference value: 2.63%). The format is functional.
Test [7] concerns SH-SY5Y. Kind of test: Neuroprotective activity against H2O2-induced apoptosis in human SH-SY5Y cells assessed as viable cells at 25 uM pretreated for 1 hr followed by H2O2-stimulation after 4 hrs by Annexin-V-FITC/propidium iodide staining based flow cytometry (reference value: 76%). The format is functional. The settings on record: read-out: Activity.
Test [8] concerns SH-SY5Y. Kind of test: Neuroprotective activity against H2O2-induced apoptosis in human SH-SY5Y cells assessed as viable cells at 100 uM pretreated for 1 hr followed by H2O2-stimulation after 4 hrs by Annexin-V-FITC/propidium iodide staining based flow cytometry (reference value: 76%). The format is functional. The settings on record: read-out: Activity.
Test [9] concerns SH-SY5Y. Kind of test: Neuroprotective activity against H2O2-induced apoptosis in human SH-SY5Y cells assessed as necrotic cells at 50 uM pretreated for 1 hr followed by H2O2-stimulation after 4 hrs by Annexin-V-FITC/propidium iodide staining based flow cytometry (reference value: 2.63%). The format is functional.
In test [10] the test system is SH-SY5Y. Put plainly: Neuroprotective activity against H2O2-induced apoptosis in human SH-SY5Y cells assessed as necrotic cells at 25 uM pretreated for 1 hr followed by H2O2-stimulation after 4 hrs by Annexin-V-FITC/propidium iodide staining based flow cytometry (reference value: 2.63%). The format is functional.
The test system of test [11] is SH-SY5Y. Put plainly: Neuroprotective activity against H2O2-induced apoptosis in human SH-SY5Y cells assessed as early apoptotic cells at 25 uM pretreated for 1 hr followed by H2O2-stimulation after 4 hrs by Annexin-V-FITC/propidium iodide staining based flow cytometry (reference value: 6.4%). The format is functional.
Test [12] relates to SH-SY5Y. Put plainly: Neuroprotective activity against H2O2-induced apoptosis in human SH-SY5Y cells assessed as viable cells at 50 uM pretreated for 1 hr followed by H2O2-stimulation after 4 hrs by Annexin-V-FITC/propidium iodide staining based flow cytometry (reference value: 76%). To be noted: read-out: Activity. The format is functional.
Test [13] relates to SH-SY5Y. Kind of test: Neuroprotective activity against H2O2-induced morphological changes in human SH-SY5Y cells assessed as reduction in cell shrinkage after 4 hrs by phase contrast microscopic analysis. The format is functional, cell-based. The gist of the method: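 Cells were exposed to H2O2 (200 μM) for 4 h, in the presence or absence of compound at 25, 50 or 100 μM. Cell shrinkage and other morphology were viewed by phase contrast microscopy and compared with untreated control and H2O2-only cells.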

Test [14] concerns SH-SY5Y. Kind of test: Neuroprotective activity against H2O2-induced apoptosis in human SH-SY5Y cells assessed as late apoptotic cells at 100 uM pretreated for 1 hr followed by H2O2-stimulation after 4 hrs by Annexin-V-FITC/propidium iodide staining based flow cytometry (reference value: 15%). The format is functional.
In test [15] the test system is SH-SY5Y. Kind of test: Neuroprotective activity against H2O2-induced apoptosis in human SH-SY5Y cells assessed as early apoptotic cells at 100 uM pretreated for 1 hr followed by H2O2-stimulation after 4 hrs by Annexin-V-FITC/propidium iodide staining based flow cytometry (reference value: 6.4%). The format is functional.
Test [16] concerns SH-SY5Y. Put plainly: Neuroprotective activity against H2O2-induced apoptosis in human SH-SY5Y cells assessed as late apoptotic cells at 50 uM pretreated for 1 hr followed by H2O2-stimulation after 4 hrs by Annexin-V-FITC/propidium iodide staining based flow cytometry (reference value: 15%). The format is functional.

SMILES strings stand for the structures. Activity calls are given as the source filed them. No cut-off for these calls is given here.

With `C[C@@]1(O)[C@H](O)CC[C@@]2(C)[C@@H]3CC[C@@H]4C[C@]3(C=C4C(=O)O)CC[C@H]12`, the result with SH-SY5Y [1] was inactive. The same measure, in the same setting: next, `COC(=O)[C@]1(C)C[C@@H](O)C[C@@]2(C)[C@@H]3CC[C@@H]4C[C@]3(C=C4C(=O)O)CC[C@@H]21`: “inactive”.

With `C[C@@]12CCC[C@@](C)(C=O)[C@H]1CC[C@@]13C=C(C(=O)O)[C@@H](C1)[C@@H](O)C[C@H]32`, in the test with SH-SY5Y [2], the Activity is given as more than 10%.

Regarding `COC(=O)[C@]1(C)C[C@@H](O)C[C@@]2(C)[C@@H]3CC[C@@H]4C[C@@]3(CC[C@@H]21)C[C@@H]4C(=O)O`, in the test on SH-SY5Y [1], the outcome was inactive. Regarding `C[C@@]12C[C@H](O)C[C@@](C)(C=O)[C@H]1CC[C@]13C=C(C(=O)O)[C@H](CC[C@H]12)C3`, the result in the test on SH-SY5Y [1] was inactive. With `C[C@@]1(CO)C[C@@H](O)C[C@]2(C)[C@@H]1CC[C@@]13C[C@@H](CC[C@H]12)[C@@H](C(=O)O)C3`, the result in the test with SH-SY5Y [1] was inactive. Same read-out and setting: with `C[C@@]12CCC[C@@](C)(C(=O)O)[C@H]1CC[C@@]13C[C@@H](CC[C@H]12)[C@](O)(CO)C3` the entry was “inactive”. The same measure, in the same setting: next, `C[C@@]12C[C@H](O)C[C@@](C)(C(=O)O)[C@H]1CC[C@@]13C[C@@H](CC[C@H]12)[C@@H](C(=O)O)C3`: “inactive”. Regarding `CC1(C)[C@H](O)[C@@H](O)C[C@]2(C)[C@@H]1CC[C@]13C=C(C(=O)O)[C@H](CC[C@H]12)C3`, the Activity in the test on SH-SY5Y [2] is given as more than 10%.

Take `COC(=O)[C@]1(C)CC[C@H](O)[C@@]2(C)[C@@H]3CC[C@@H]4C[C@]3(C=C4C(=O)O)CC[C@@H]21`: the outcome in the test on SH-SY5Y [1] was inactive. Take `C[C@@]12CCC[C@@](C)(C(=O)O)[C@H]1CC[C@]13C=C(C(=O)O)[C@H](CC[C@H]12)C3`: in the test with SH-SY5Y [1], the outcome was inactive. Regarding `C[C@@]1(CO)C[C@@H](O)C[C@]2(C)[C@@H]1CC[C@]13C=C(C(=O)O)[C@H](CC[C@H]12)C3`, the result in the test on SH-SY5Y [1] was inactive.

Regarding `C[C@@]12CCC[C@@](C)(O)[C@H]1CC[C@]13C=C(C(=O)O)[C@H](CC[C@H]12)C3`, the Activity with SH-SY5Y [3] is given as 9.28%; in the test with SH-SY5Y [4], 3.93%; with SH-SY5Y [6] it was 1.44%; with SH-SY5Y [9], 0.727%; in the test on SH-SY5Y [2] it was more than 10%; with SH-SY5Y [10], 1.29%. For the same molecule, the Activity with SH-SY5Y [11] is 3.23%; in the test with SH-SY5Y [13], “Dose-dependent effect”; with SH-SY5Y [14], 5.94%; in the test with SH-SY5Y [15], 2.58%; in the test on SH-SY5Y [16], 5.34%. For the same molecule, in the test with SH-SY5Y [5], the outcome was Active. The viability at 25 µM in the test on SH-SY5Y [7] was determined as 86.2%. In the test on SH-SY5Y [8], the viability at 100 µM worked out at 90%. In addition, the viability at 50 µM in the test with SH-SY5Y [12] came to 90%.

As for `C[C@@]1(O)[C@H](O)CC[C@@]2(C)[C@@H]3CC[C@@H]4C[C@@]3(CC[C@H]12)C[C@@H]4C(=O)O`, the Activity with SH-SY5Y [2] was more than 10%.

`C[C@@]1(CO)CC(=O)C[C@]2(C)[C@@H]1CC[C@@]13C[C@@H](CC[C@H]12)[C@@H](C(=O)O)C3`: in the test on SH-SY5Y [2], the Activity is more than 10%.
